In the library only some 2.8% were active in any assay of this set; here they are far more common.
HTR2A ag – mouse HTR2A agonism via beta-arrestin recruitment. CHO-K1 mHTR2A beta-arrestin complementation, luminescence; percent of 30 µM serotonin response. activation, % at 7.6 µM. 0.66% of 360,000 active. AID 624169;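 active means activation above a run cutoff, the mean activation of all tested compounds plus 3 SD, cut at about 14% in these data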
Target sequence (P35363 whole entry, looked up): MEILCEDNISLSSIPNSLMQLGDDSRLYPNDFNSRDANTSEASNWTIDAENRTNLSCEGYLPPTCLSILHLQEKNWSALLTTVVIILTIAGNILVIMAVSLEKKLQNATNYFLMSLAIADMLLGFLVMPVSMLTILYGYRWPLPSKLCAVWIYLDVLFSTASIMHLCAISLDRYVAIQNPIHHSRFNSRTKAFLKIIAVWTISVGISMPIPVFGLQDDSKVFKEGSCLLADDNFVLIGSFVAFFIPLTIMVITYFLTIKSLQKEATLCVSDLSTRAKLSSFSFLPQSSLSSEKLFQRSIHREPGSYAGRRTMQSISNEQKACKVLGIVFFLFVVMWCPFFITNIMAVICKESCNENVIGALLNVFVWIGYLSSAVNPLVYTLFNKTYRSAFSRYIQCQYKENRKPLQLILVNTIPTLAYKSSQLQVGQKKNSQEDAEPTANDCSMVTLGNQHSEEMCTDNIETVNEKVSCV
MC4R antagonist – antagonists of human melanocortin 4 receptor (MC4R). MC4R-expressing cells, MTII-stimulated cAMP, LANCE TR-FRET. inhibition, % at 6.5 µM. 0.48% of 360,000 active. P32245;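 active means inhibition above its plate's cutoff, the mean of tested wells on that plate plus 3 SD, cut at about 29% in these data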
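System: U2OS-MC4R stable cell line; Technique: Eu-cAMP/anti-cAMP TR-FRET, emission 671 nm; Repeats: single well per compound; Also added: Melanotan II; Dosing: one concentration, 6.5 µM nominal; Schedule: 30-min compound, 1-h challenge, 1-h detection, room temperature.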
MC4R ag barr – activates human MC4R beta-arrestin recruitment. P32245. activation, % at 8.9 µM. U2OS MC4R beta-arrestin complementation, luminescence; percent of melanotan II response, DMSO zero. 0.98% of 360,000 active;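 active means activation above a per-plate cutoff, the mean activation of sample wells on that plate plus 3 SD, cut at about 8% in these data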
EBI2 antag – blocks human EBI2 receptor beta-arrestin signaling. P32249. EBI2 beta-arrestin recruitment, luminescence, 7a,25-OHC stimulated. inhibition, % at 5 µM. 0.81% of 360,000 active; in the data active means inhibition above about 38%;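 further: enzyme fragment complementation signal reports receptor beta-arrestin coupling in cells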
MC4R barr ag – human MC4R beta-arrestin agonism confirmation; activation, % at 8.9 µM; 31% of 2,400 active; AID 602192; shares compounds with MC4R ag barr; U2OS MC4R beta-arrestin recruitment, luminescence; scaled DMSO 0%, Melanotan II 100%;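 active means mean activation across replicates above the hit cutoff set in the earlier primary screen, cut at about 8% in these data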
MOR-DOR barr ag – counter-screen for MC4R agonists: agonists of mu-delta opioid heterodimer; U2OS PathHunter beta-arrestin, beta-gal luminescence; percent of deltorphin B response, DMSO zero; shares compounds with MC4R ag barr; 5.8% of 2,400 active; activation, % at 9.2 µM;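 active means mean activation across replicates exceeds the hit threshold derived in the earlier primary screen, cut at about 18% in these data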
Hits are given with their value; n = inactive; x = no result shown.

SMILES | HTR2A ag | MC4R antagonist | MC4R ag barr | EBI2 antag | MC4R barr ag | MOR-DOR barr ag
O=C(/C=C/c1cccs1)c1ccc([N+](=O)[O-])cc1 | n | n | 11 | n | n | n
COC(=O)c1ccc(N2C(c3cc(OC)cc(OC)c3)=Cc3ccc(-c4ccc(C(N)=O)cc4)cc3C2CC(=O)C2CC2)cc1 (stereo not given) | n | x | x | n | x | x
Cc1ccc2nc(-c3ccc(SCC(=O)Nc4nc(C)cs4)nc3)[nH]c2c1 | n | n | n | n | x | x
COc1ccc2c(c1)CCc1c(C(=O)Nc3ccc(OC)c(OC)c3)noc1-2 | n | n | 20 | n | n | n
CCCC(=O)Nc1ccc(-c2csc(N/N=C\c3ccncc3)n2)cc1 | n | n | 19 | n | n | n
O=C(COC(=O)c1ccccc1NC(=O)c1ccco1)NCCC1=CCCCC1 | n | n | 14 | n | n | n
Cc1nc(SCC(=O)c2cccs2)c2oc3ccccc3c2n1 | n | n | n | n | x | x
CC(=O)OC[C@@H]1CN(Cc2cccc(C(F)(F)F)c2)C[C@H](n2cnc3c(NCc4ccco4)ncnc32)O1 | n | n | n | n | x | x
O=C(N/N=C/c1cccc(O)c1)c1ccc(COc2ccccc2Br)cc1 | n | n | 12.5 | n | n | n
CC(C)COc1ccc(C(=O)Nc2ccc(NC(=O)c3ccco3)c(Cl)c2)cc1 | n | n | 40 | n | 24 | 28
Cc1nc(Cc2nnc(SC(C)C(=O)Nc3ccccc3)o2)cs1 (stereo not given) | n | n | n | n | x | x
O=C(NCc1ccccc1)[C@@H]1C[C@H]1[C@@H](NP(=O)(c1ccccc1)c1ccccc1)c1ccccc1 | n | n | n | n | x | x
COC(=O)c1sc(NC(=O)/C=C/c2ccc(C)o2)nc1C | n | n | 12.3 | n | n | n
CC(=O)c1ccc(NC(=O)C(C)Sc2nnc3ccccn23)cc1 (stereo not given) | n | n | n | n | x | x
Cc1csc(NC(=O)c2cc(-c3ccccc3)nc3ccccc23)n1 | n | n | 12 | n | n | n
O=C1c2c(-c3ccc(Br)cc3)noc2CCN1Cc1cn(-c2ccc(Cl)cc2)nn1 | n | x | x | n | x | x
CCOc1cc(/C=N/N=C(N)N)ccc1OCc1ccc(Cl)cc1 | n | n | 12 | n | 11 | n
NC(=O)COc1ccccc1C1=NO[C@@](CC(=O)O)(C(=O)Nc2ccc3c(c2)OCCO3)C1 | n | n | n | n | x | x
CCOc1ccccc1N1CCN(C(=O)c2cc(C)oc2C)CC1 | n | n | n | n | x | x
CC(C)(C)OC(=O)NCCCC[C@@H](C(=O)N1CCN(C(=O)OC(C)(C)C)CC1)n1cc(CCC(=O)O)nn1 | n | n | n | n | x | x
Cc1ccccc1C(=O)NNC(=O)C1CC(=O)N(Cc2ccccc2)C1 (stereo not given) | n | n | n | n | x | x
CCN=C1SC(CC(=O)Nc2sc3c(c2C#N)CCCC3)C(=O)N1CC (stereo not given) | n | n | 12 | n | n | n
COc1cccc(OCC(=O)N2CCC3(CC2)CC(=O)c2ccccc2O3)c1 | n | n | n | n | x | x
COc1ccc(NC(=S)N/N=C/c2cccn2Cc2ccc(F)cc2)cc1 | n | n | 10 | n | n | n
Cc1ccc(NC(=O)C2(C)CCCN2C)cc1C (stereo not given) | n | n | n | n | x | x
SMILES | HTR2A ag | MC4R antagonist | MC4R ag barr | EBI2 antag | MC4R barr ag | MOR-DOR barr ag
C=CCN(CC=C)S(=O)(=O)c1ccc(NC(=S)NC(=O)/C=C/c2ccccc2)cc1 | n | n | 18.9 | n | n | n
O=C(COC(=O)/C=C/c1cccc(C(F)(F)F)c1)NCc1ccccc1 | n | n | n | n | x | x
O=S(=O)(c1ccc2nc(-c3ccccc3)[nH]c2c1)N1CCN(c2cccc(Cl)c2)CC1 | n | n | 15 | n | n | n
CSc1ccccc1NC(=O)Nc1cccc(Cl)c1Cl | n | n | 16 | n | 9.2 | n
O=C1C=C(c2ccc3c(c2)OCO3)C[C@@H](c2ccc(F)cc2)C1 | n | n | n | n | x | x
COc1ccc(N2CCN(CC(=O)Nc3nnc(-c4ccccc4)s3)CC2)cc1 | n | n | 11 | n | n | n
CN(C)c1ccccc1-c1cc(NC=O)c2ncc(-c3cccc(C(F)(F)F)c3)n2c1 | n | n | 27 | n | 27 | n
COc1ccccc1-c1cc(NC=O)c2ncc(-c3ccc(F)cc3)n2c1 | n | n | 18 | n | 18 | n
O=C(NN=Cc1cccc2ccccc12)C1CC1 | n | n | n | n | x | x
COc1ccccc1N1CCN(C(=O)CSc2ncccc2-c2nc3ccccc3[nH]2)CC1 | n | n | n | n | x | x
CC1CCCC(=NNc2ccc3ccccc3n2)C1 (stereo not given) | n | n | n | n | x | x
CC(C)CC1NC(=O)N(CC(=O)Nc2ccc(OCc3ccccc3)cc2)C1=O (stereo not given) | n | n | n | n | x | x
c1ccc(OCCN2CCNCC2)cc1 | n | n | n | n | x | x
CC1(C)CC(N=c2cc(-c3ccccc3)oc3ccc(Cl)cc23)CC(C)(C)N1 | n | n | 23.6 | n | n | n
O=C(O)c1ccc(-c2ccc(Cl)cc2Cl)o1 | n | n | n | n | x | x
COc1ccc(NC(=O)c2ccc(F)c(F)c2)c2ccccc12 | n | n | 21 | n | n | n
CC(=O)c1nn(-c2cccc(C)c2)cc1C(=O)c1cccc(Br)c1 | n | n | 12 | n | n | n
O=C(Cc1cccc2ccccc12)NN=Cc1ccc2c(c1)CCC2 | n | n | 13 | n | n | n
CC(C)NC(=O)C1(C)CSCC(=O)N1CCCn1ccnc1 (stereo not given) | n | x | x | n | x | x
O=C1NC(Cc2ccccc2)c2nc3ccc(F)cc3c(=O)n2-c2cc3ccccc3cc21 (stereo not given) | n | n | n | n | x | x
Cc1ccc(CCc2nnc(SCC(=O)Nc3cccc(Cl)c3)n2-c2ccccc2)o1 | n | n | 27 | n | n | n
NS(=O)(=O)c1cccc(NC(=O)CSc2nc3ccccc3c(=O)n2CC2CCCO2)c1 (stereo not given) | n | n | n | n | x | x
COc1ccc(OCC(=O)N/N=C/C(C)=C/c2ccco2)c(Br)c1 | n | n | 18.8 | n | n | n
Cc1cc(Br)cc(Cl)c1OCC(=O)NC(=O)NCc1ccccc1 | n | n | 12 | n | n | n
CCCc1cc(=O)oc2c(C)c3occ(C)c3cc12 | n | n | 18 | n | n | n
COc1cc(/C=N/NC(=O)c2ccccn2)ccc1OC(=O)c1ccccc1Br | n | n | 12 | n | n | n
COc1ccc(S(=O)(=O)N2CCC(C(=O)NCCC(=O)NC3CC3)CC2)cc1 | n | n | n | n | x | x
O=C(Nc1cccc(C(F)(F)F)c1)c1csc([C@@H]2O[C@H](CO)[C@@H](O)[C@H]2O)n1 | n | n | n | n | x | x

Screening data from PubChem.
